This is an account of results in the array DNA melting data of Ke et al. (doi:10.1101/2024.01.08.574731).

Data set [1] is described as follows: folding enthalpy; higher = less favourable; fluorescence melt of hairpins on a sequencing array, two-state fit. The note with it: sodium 0.088 M. The procedure, abridged: (§1)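 Library hairpins on a sequenced MiSeq flow cell carried annealed Cy3 and quencher oligos, and their Cy3 fluorescence was imaged in 50 mM Na-HEPES pH 8.0 with 25 mM NaCl, in 2.5 °C steps up to 60 °C. Signals were normalised to Cy3 before quenching and to control constructs. Melting temperature and folding enthalpy were obtained from bootstrapped two-state fits, combined by inverse-variance weighting across four replicates, and the fitted temperatures were then raised by 9.35 °C to match UV melts.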

The nature of data set [2]: melting temperature; fluorescence melt of hairpins on a sequencing array, two-state fit, raised by 9.35 °C to match UV melts. To be noted: sodium 0.088 M. The procedure, abridged:
as §1

In the case of GATCAACTGGTTGATC ((((((....)))))), the folding enthalpy in data set [1] was -39.8 kcal/mol. The Tm in data set [2] was 55.2 °C.
For GATCAACTTATTGATC ((((((....)))))), in that order: -35.4 kcal/mol and 43 °C.
In the case of GATCAAGACGTTGATC ((((((....)))))), the folding enthalpy in data set [1] was -34 kcal/mol. In data set [2], the Tm amounted to 48.2 °C.
Regarding GATCAAGACTTGATC ((((((...)))))), in data set [1], the folding enthalpy is -32.4 kcal/mol. In addition, in data set [2], the Tm was 43.4 °C.
With GATCAAGACTTTGATC ((((((....)))))), the folding enthalpy in data set [1] was -35 kcal/mol. Moreover, the Tm in data set [2] amounted to 51.7 °C.
On the same counts, the results for GATCAAGAGATTGATC ((((((....)))))) are -29.5 kcal/mol and 41.8 °C.
On to GATCAAGATATTGATC ((((((....)))))), for which, in data set [1], the folding enthalpy is -34.7 kcal/mol. Besides, in data set [2], the Tm stood at 48.5 °C.
On the same counts, the results for GATCAAGCAATTGATC ((((((....)))))) are -34.1 kcal/mol and 48.8 °C.
On the same counts, the results for GATCAAGCATTTGATC ((((((....)))))) are -32.7 kcal/mol and 51 °C.
As to GATCAAGCCATTGATC ((((((....)))))), the folding enthalpy in data set [1] was -48.9 kcal/mol. Also, the Tm in data set [2] came out at 50.5 °C.
For GATCAAGCGTTTGATC ((((((....)))))), the folding enthalpy in data set [1] was -30.8 kcal/mol. Besides, the Tm in data set [2] was determined as 43.9 °C.
As for GATCAAGCTTTGATC ((((((...)))))), the folding enthalpy in data set [1] was -29.5 kcal/mol. For the same sequence, in data set [2], the Tm stood at 43.4 °C.
As for GATCAAGGAAACTCGATC ((((.((....)).)))), the folding enthalpy in data set [1] was -17.2 kcal/mol. The Tm in data set [2] worked out at 28.4 °C.
For GATCAAGGAAACTTGATC (((((((....))))))), in data set [1], the folding enthalpy is -46.6 kcal/mol. In addition, the Tm in data set [2] came to 54 °C.
In the case of GATCAAGGAATTGATC ((((((....)))))), the folding enthalpy in data set [1] was -31.8 kcal/mol. For the same sequence, the Tm in data set [2] came to 47.6 °C.
On the same counts, the results for GATCAAGGCTTTGATC ((((((....)))))) are -42 kcal/mol and 50.1 °C.
Consider GATCAAGGTGTTGATC ((((((....)))))), for which, in data set [1], the folding enthalpy was -31.7 kcal/mol. Moreover, the Tm in data set [2] came to 46.1 °C.
With GATCAAGTCATTGATC ((((((....)))))), in data set [1], the folding enthalpy was -41.8 kcal/mol. Besides, the Tm in data set [2] came to 52.3 °C.
As for GATCAATAAATTGATC ((((((....)))))), the folding enthalpy in data set [1] is -30.7 kcal/mol. Besides, in data set [2], the Tm came to 42.8 °C.
In the case of GATCAATACATTGATC ((((((....)))))), in data set [1], the folding enthalpy is -37.3 kcal/mol. For the same sequence, the Tm in data set [2] worked out at 49.2 °C.
On to GATCAATACGTTGATC ((((((....)))))), for which, in data set [1], the folding enthalpy is -37.9 kcal/mol. Besides, in data set [2], the Tm was 48 °C.
On the same counts, the results for GATCAATACTTTGATC ((((((....)))))) are -39.6 kcal/mol and 48.1 °C.
On to GATCAATAGTTGATC ((((((...)))))), for which the folding enthalpy in data set [1] was -26.2 kcal/mol. The Tm in data set [2] amounted to 40.5 °C.
For GATCAATATGTTGATC ((((((....)))))), in that order: -38.9 kcal/mol and 49 °C.
Consider GATCAATATTTGATC ((((((...)))))), for which the folding enthalpy in data set [1] was -27.9 kcal/mol. The Tm in data set [2] worked out at 41.9 °C.
For GATCAATATTTTGATC ((((((....)))))), in that order: -35.6 kcal/mol and 45.6 °C.
Turning to GATCAATCCCTTGATC ((((((....)))))), in data set [1], the folding enthalpy was -41.6 kcal/mol. Besides, the Tm in data set [2] turned out to be 46.7 °C.
As to GATCAATCGTTGATC ((((((...)))))), the folding enthalpy in data set [1] was -26.8 kcal/mol. Moreover, the Tm in data set [2] stood at 40.4 °C.
Regarding GATCAATGGCTTGATC ((((((....)))))), in data set [1], the folding enthalpy was -29 kcal/mol. Moreover, the Tm in data set [2] is 42.2 °C.
For GATCAATGGTTGATC ((((((...)))))), the folding enthalpy in data set [1] is -26.7 kcal/mol. In addition, the Tm in data set [2] came out at 41 °C.
With GATCAATGGTTTGATC ((((((....)))))), the folding enthalpy in data set [1] is -31.9 kcal/mol. Further, the Tm in data set [2] is 44.7 °C.
With GATCAATGTGTTGATC ((((((....)))))), the folding enthalpy in data set [1] was -35 kcal/mol. Further, in data set [2], the Tm stood at 50.4 °C.
In the case of GATCAATGTTTTGATC ((((((....)))))), the folding enthalpy in data set [1] was -29.4 kcal/mol. For the same sequence, in data set [2], the Tm is 47 °C.
Consider GATCAATTATTTGATC ((((((....)))))), for which, in data set [1], the folding enthalpy was -38.9 kcal/mol. Also, the Tm in data set [2] was 45.8 °C.
With GATCAATTCATTGATC ((((((....)))))), the folding enthalpy in data set [1] is -50.7 kcal/mol. Also, in data set [2], the Tm is 53.1 °C.
GATCAATTCGTTGATC ((((((....)))))): in data set [1], the folding enthalpy is -37.8 kcal/mol. The Tm in data set [2] is 48.6 °C.
With GATCAATTCTTGATC ((((((...)))))), in data set [1], the folding enthalpy was -29.1 kcal/mol. Also, the Tm in data set [2] turned out to be 44.8 °C.
Regarding GATCAATTTATTGATC ((((((....)))))), in data set [1], the folding enthalpy is -52.4 kcal/mol. The Tm in data set [2] was found to be 54.2 °C.
Turning to GATCAATTTCTTGATC ((((((....)))))), the folding enthalpy in data set [1] was -39.3 kcal/mol. The Tm in data set [2] was 43.3 °C.
On the same counts, the results for GATCACAAGGGTGATC ((((((....)))))) are -36.4 kcal/mol and 55.9 °C.
On to GATCACAATCGTGATC ((((((....)))))), for which, in data set [1], the folding enthalpy was -38.5 kcal/mol. Besides, the Tm in data set [2] turned out to be 56.4 °C.
GATCACACGGTGATC ((((((...)))))): the folding enthalpy in data set [1] was -37.5 kcal/mol. The Tm in data set [2] amounted to 60.5 °C.
On the same counts, the results for GATCACACGTGTGATC ((((((....)))))) are -43.5 kcal/mol and 57.7 °C.
On the same counts, the results for GATCACACTTGTGATC ((((((....)))))) are -39.4 kcal/mol and 56.4 °C.
With GATCACAGAAGTGATC ((((((....)))))), in data set [1], the folding enthalpy was -37.4 kcal/mol. Besides, the Tm in data set [2] amounted to 54.4 °C.
Turning to GATCACAGTAGTGATC ((((((....)))))), the folding enthalpy in data set [1] is -40.1 kcal/mol. In addition, in data set [2], the Tm is 59 °C.
For GATCACAGTGTGATC ((((((...)))))), the folding enthalpy in data set [1] is -39.9 kcal/mol. Also, the Tm in data set [2] is 56.6 °C.
As to GATCACATCTGTGATC ((((((....)))))), the folding enthalpy in data set [1] was -38.7 kcal/mol. Further, in data set [2], the Tm turned out to be 57.9 °C.
For GATCACATTTGTGATC ((((((....)))))), the folding enthalpy in data set [1] is -40.8 kcal/mol. Further, the Tm in data set [2] was 59.3 °C.
Consider GATCACCACCGTGATC ((((((....)))))), for which the folding enthalpy in data set [1] was -37.3 kcal/mol. In addition, the Tm in data set [2] is 55.5 °C.
For GATCACCATAGTGATC ((((((....)))))), in that order: -42.2 kcal/mol and 58.5 °C.
In the case of GATCACCCGGGTGATC ((((((....)))))), the folding enthalpy in data set [1] is -51.9 kcal/mol. Also, the Tm in data set [2] was determined as 59 °C.
With GATCACCCTGGTGATC ((((((....)))))), the folding enthalpy in data set [1] is -41.1 kcal/mol. Further, the Tm in data set [2] is 64.1 °C.
GATCACCGAAAGGTAATC (((.(((....))).))): the folding enthalpy in data set [1] is -20.9 kcal/mol. Besides, the Tm in data set [2] was found to be 39.5 °C.
For GATCACCGATGTGATC ((((((....)))))), in that order: -30.1 kcal/mol and 54.6 °C.
Take GATCACCGGCGTGATC ((((((....)))))): the folding enthalpy in data set [1] is -37.7 kcal/mol. Moreover, the Tm in data set [2] amounted to 54.7 °C.
On the same counts, the results for GATCACCGGGGTGATC ((((((....)))))) are -46.5 kcal/mol and 62.7 °C.
